# Screens deposited in PubChem BioAssay by several laboratories.
# HNF4A DNA FP: change in binding of human HNF4 alpha to DNA | HNF4a-FITC DNA binding, fluorescence polarization, 1 h | P41235 | activity change, % at 10 µM | hit rate 0.3% among 360,000; in the data active means activity change above about 30%, passing the limit was not always enough
# Target sequence (P41235 whole entry, looked up): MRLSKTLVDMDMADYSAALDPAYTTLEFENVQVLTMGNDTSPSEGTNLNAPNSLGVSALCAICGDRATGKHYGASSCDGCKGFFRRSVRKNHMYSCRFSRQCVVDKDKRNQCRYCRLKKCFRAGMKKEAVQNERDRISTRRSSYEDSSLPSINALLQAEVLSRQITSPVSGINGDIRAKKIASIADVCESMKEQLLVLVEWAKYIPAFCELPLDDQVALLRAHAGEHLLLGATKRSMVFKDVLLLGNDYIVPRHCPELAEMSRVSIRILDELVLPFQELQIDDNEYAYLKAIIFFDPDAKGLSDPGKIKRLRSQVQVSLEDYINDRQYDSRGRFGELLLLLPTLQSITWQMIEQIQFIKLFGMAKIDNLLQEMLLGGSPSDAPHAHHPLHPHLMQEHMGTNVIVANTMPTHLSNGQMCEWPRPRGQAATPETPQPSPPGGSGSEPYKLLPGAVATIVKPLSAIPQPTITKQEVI
# CRFBP-R2 agonist: agonists of human CRF-binding protein/CRF-R2 receptor complex; HEK293 CRF-R2/CRF-BP, calcium dye fluorescence (FLIPR); percent of saturating CRF peptide response; activation, % at 13.2 µM; hit rate 0.46% among 350,000; AID 588473;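 active means activation of at least 50%, plus an integration ratio under a set limit after plate pattern correction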
# CSN inh: blocks human CSN-mediated cullin deneddylation | Purified CSN, SCF-Nedd8-OG deneddylation, fluorescence polarization | hit rate 0.38% among 360,000 | inhibition, % at 12.5 µM;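 active means pattern-corrected inhibition above about 35%, with an unprinted fluorescence ratio check between 0.5 and 1.5, limit read from the data, passing the limit was not always enough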
#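 Material: purified human Csn5 enzyme expressed in HEK293T cells / Medium: Tris buffer pH 7.5, NaCl, DTT, Tween-20, trehalose, ovalbumin / Compound dosing: 12.5 µM single point / Schedule: 90 min incubation of compound, enzyme and substrate at room temperature / Signal: fluorescence polarization of the substrate / Control set: no-enzyme wells high, enzyme-with-substrate wells low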
# Rpn11 inh: inhibitors of human proteasome Rpn11; O00487; calls only at 20 µM; hit rate 0.59% among 360,000; human 26S proteasome, Ub4-pepOG fluorescence polarization; 20S core pre-blocked with epoxomicin;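 active means inhibition at 20 µM, scaled to each plate's controls, above about 33%, limit read from the data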
# TPT1 inh: C. albicans TPT1 enzyme inhibition | hit rate 0.81% among 300,000 | recombinant caTPT1, FP RNA substrate dephosphorylation | AID 1962 | inhibition, % at 5 µM;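 active means inhibition above the mean of all tested compounds plus 3 SD, set per screening campaign, cut at about 24% in these data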
# CRFBP-R2 block: blocks CRF-induced signaling of the CRF-BP/CRF-R2 complex | HEK293 CRF-R2/CRF-BP, CRF-induced calcium fluorescence | inhibition, % at 11.8 µM | hit rate 0.59% among 350,000;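 active means inhibition of the ligand-induced calcium signal above about 50% at the single tested concentration, limit read from the data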
# Numbers stand for hits; n = inactive; x = not tested or not shown. Sampled rows, rich in hits. Any-hit rate of the full collection: about 2.3%.
SMILES,HNF4A DNA FP,CRFBP-R2 agonist,CSN inh,Rpn11 inh,TPT1 inh,CRFBP-R2 block
Nc1nc(Nc2ccccc2Cl)cc(=O)[nH]1,n,n,n,n,n,99.5
CCCOc1ccc(NC(=O)C2CC(=O)N/C(=N/N=C(C)/C=C/c3ccc(N(C)C)cc3)S2)cc1 (stereo not given),n,n,n,x,n,n
Cc1cc(C(=O)Nc2sc3c(c2C#N)CCC(C(C)(C)C)C3)no1 (stereo not given),n,n,n,n,n,n
OC(COc1ccccc1)CN1CCCCC1 (stereo not given),n,n,n,n,x,n
CN(C)c1ccc(N=C/C=C2\N(C)c3ccccc3C2(C)C)cc1,n,n,n,n,n,n
C=CCc1ccc(OCC(O)CN2CCCCC2)c(OC)c1 (stereo not given),50.3,n,n,n,n,n
COc1ccc(CCNC(=O)COc2ccc(N(C)S(=O)(=O)c3ccc(C)cc3)cc2)cc1OC,n,n,n,n,n,102.6
O=C(c1ccc([N+](=O)[O-])cc1)N(Cc1ccccc1)Cc1ccccc1,n,n,n,n,x,68
Cc1noc(C)c1C(=O)OC(C)C(=O)Nc1ccc([N+](=O)[O-])cc1C(F)(F)F (stereo not given),n,n,n,n,x,n
CCC(=O)N/N=C(\C)CC(=O)Nc1ccccc1-c1ccccc1,n,n,n,n,n,n
Cc1ccc(NC(=O)CCn2cnc3cc(C)c(C)cc32)cc1,n,n,n,n,n,n
Cc1ccc(N2CC(C(=O)OCC(=O)Nc3cccc(Cl)c3C)CC2=O)cc1 (stereo not given),n,n,n,n,x,n
Cc1ccc(NC(=O)c2ccc(NCCN)c([N+](=O)[O-])c2)cc1,n,n,n,n,n,n
CC(C)N(C(=O)Cn1cc(SCC(=O)NCC2CCCO2)c2ccccc21)C(C)C (stereo not given),n,n,n,n,n,n
CC(=O)Nc1ccc(Sc2ncccc2C(=O)Nc2ccc(OC(F)(F)F)cc2)cn1,n,130,n,n,n,n
O=C(CCCc1cccs1)Nc1ccc2c(c1)OCO2,n,n,n,n,n,58
CCCCn1c(N)c(S(=O)(=O)c2ccc(C)cc2)c2nc3ccccc3nc21,n,n,39.2,n,n,n
CCCCOC1CC(c2ccc(OCc3ccc(OC)cc3)c(OC)c2)N(C)O1 (stereo not given),n,n,n,n,n,89.5
CC(C)CNC(=O)CN1c2cccc3cccc(c23)S1(=O)=O,n,n,n,n,n,78.6
COc1ccc2sc3cccc(NCCN(C)C)c3c(=O)c2c1,n,x,n,n,x,x
CC(=O)Nc1nc2n(n1)C(c1ccc(F)cc1)C=C(c1ccccc1)N2 (stereo not given),n,75,n,n,n,n
COc1cc(C#Cc2c(-c3ccccc3OC)oc3ccccc23)cc(OC)c1,n,n,n,n,x,n
C[C@@H]1CN([C@H](C)CO)C(=O)CCCn2nncc2CO[C@@H]1CN(C)C(=O)Nc1ccc2c(c1)OCO2,n,n,n,n,x,n
Cc1cccc(NC(=O)CSc2nc3[nH]ncc3c(=O)[nH]2)c1C,n,n,n,n,n,51
Cc1ccccc1C(=O)O/N=C(\N)c1cccc([N+](=O)[O-])c1,n,n,n,n,n,n
SMILES,HNF4A DNA FP,CRFBP-R2 agonist,CSN inh,Rpn11 inh,TPT1 inh,CRFBP-R2 block
O=S(=O)(c1ccc(NC(=S)NCc2cccnc2)cc1)N1CCCCC1,n,n,n,n,n,n
Cc1cc(C)cc(NC(=S)/C(=C(\[O-])c2ccc(Cl)s2)[n+]2cccc(C)c2)c1,n,n,n,n,n,n
Cc1ccc(S(=O)(=O)CCC(=O)OCC(=O)Nc2sccc2C#N)cc1,n,n,n,n,x,n
O=C1c2ccccc2S(=O)(=O)c2cc(-c3nn[nH]n3)ccc21,n,n,n,n,x,n
O=c1c2ccc(F)cc2sn1-c1ccccc1,29,n,n,n,x,n
C/C=C\C(=O)Nc1cccc(C2=NOC3(C2)C[C@@H](C(N)=O)N(C(=O)C2(C)CC2)C3)c1 (stereo not given in full),n,n,n,n,n,n
Cc1cc(-c2ccccc2)nc2oc(C(=O)NN)c(N)c12,n,n,n,n,n,n
CC(C)(C)c1ccc(C(=O)Nc2nnc(Cc3c[nH]c4ccccc34)s2)cc1,n,n,n,n,n,n
O=C(Nc1cc(Cl)cc(Cl)c1)c1coc(=O)c(Br)c1,n,n,n,n,n,71
COc1ccc(C2CC(c3ccccc3F)=NN2c2ccc(S(N)(=O)=O)cc2)cc1 (stereo not given),n,n,n,n,x,n
COc1ccccc1Cc1c(-c2ccc(C#N)cc2)nc2c(Cl)cc(C(F)(F)F)cn12,n,x,46,x,x,x
Fc1ccc(-n2cc(-c3ccccc3)c3c(N4CCOCC4)ncnc32)cc1,n,n,n,n,n,n
CN1/C(=C\C=Nc2ccc3ccccc3c2)C(C)(C)c2ccccc21,n,x,n,n,49,x
COc1cccc(C2CC(c3cccs3)=NN2C(=S)Nc2ccccc2)c1OC (stereo not given),n,n,n,n,n,81
O=C(NCC1CCCO1)C(c1cccnc1)N(C(=O)Cc1cccs1)c1ccccc1 (stereo not given),n,n,n,n,n,n
Cc1ccccc1N1C(=O)CSC1=C(C#N)C#N,n,n,n,x,n,n
CC(=O)N1c2ccc(S(=O)(=O)NCc3ccco3)cc2CC1C (stereo not given),n,n,n,n,n,n
COc1ccccc1Cc1c(-c2ccccc2)nc2c(C)cc(Br)cn12,n,x,97,n,x,x
CC1(c2ccc(OC(F)F)cc2)NC(=O)N(/N=C/c2c(O)ccc3ccccc23)C1=O (stereo not given),n,87,n,n,n,n
COC(=O)C1=C(NC(=O)c2cccc(OC)c2)CCS1,n,n,n,n,n,67
CCC(=O)/C=C1/Sc2ccc(OC)cc2N1CC,n,n,n,n,n,n
COc1ccc(C2c3c(-c4ccccc4O)n[nH]c3C(=O)N2Cc2ccco2)cc1 (stereo not given),n,n,n,n,n,135.8
CCc1cccc(NC(=S)N(CCCN2CCOCC2)C(C)c2cc3cccc(OC)c3o2)c1 (stereo not given),n,n,n,n,n,76.5
Cc1ccc(S(=O)(=O)N2CCCCC2)cc1NC(=O)Cn1ncc(Cl)c(Cl)c1=O,n,n,n,n,x,n
COc1nnc(-c2ccc(N3CCCCC3)c(N)c2)c2ccccc12,n,n,110.1,n,n,n
C[C@H](NC(=O)c1nc[nH]c1C(=O)NCc1ccc(CNC(=O)OC(C)(C)C)cc1)C(=O)OCc1ccccc1,n,n,n,n,x,n
